Assay results as given in ChEMBL document CHEMBL4342434, “Identification of HUHS190, a human naftopidil metabolite, as a novel anti-bladder cancer drug” (Bioorg Med Chem Lett, 2020).

How the values were obtained:
HEK293 = experiment: Cytotoxicity against human HEK293 cells assessed as reduction in cell viability incubated for 48 hrs by MTT assay; format: cell-based; settings: HEK293, 48 h
In short: (§1)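 Growth inhibition was measured in vitro on human lines: HEK293 (embryonic kidney), PNT1A (normal prostate epithelium immortalized with SV40), PC3 and DU145 (prostate cancer), KK47 and T24 (bladder carcinoma) and 786-O (kidney carcinoma). IC50 in µM was taken from dose–response curves for each cell line.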

PNT1A = experiment: Cytotoxicity against human PNT1A cells assessed as reduction in cell viability incubated for 48 hrs by MTT assay; format: cell-based; in short: as §1
PC-3 = experiment: Antiproliferative activity against human PC3 cells assessed as reduction in cell viability incubated for 48 hrs by MTT assay; format: functional, cell-based; settings: PC-3, 48 h; in short: as §1
DU-145 = experiment: Antiproliferative activity against human DU145 cells assessed as reduction in cell viability incubated for 48 hrs by MTT assay; format: functional, cell-based; settings: DU-145, 48 h; in short: as §1
KK-47 cell line = experiment: Antiproliferative activity against human KK47 cells assessed as reduction in cell viability incubated for 48 hrs by MTT assay; format: functional, cell-based; settings: KK-47, 48 h; in short: as §1
T-24 = experiment: Antiproliferative activity against human T24 cells assessed as reduction in cell viability incubated for 48 hrs by MTT assay; format: functional, cell-based; settings: T-24, 48 h; in short: as §1
786-0 = experiment: Antiproliferative activity against human 786-O cells assessed as reduction in cell viability incubated for 48 hrs by MTT assay; format: functional, cell-based; settings: 786-0, 48 h; in short: as §1
[1] = Cmax in Sprague-Dawley rat at 32 mg/kg, po measured after 15 mins by HPLC analysis; format: ADME, organism-based; design: dose 32 mg/kg, route oral; settings: in vivo
[2] = AUC (0 to 6 hrs) in Sprague-Dawley rat at 32 mg/kg, po measured upto 6 hrs by HPLC analysis; format: ADME, organism-based; design: dose 32 mg/kg, time < 6 hr, route oral; settings: in vivo
[3] = Antiproliferative activity against mouse MB49 cells assessed as reduction in cell viability after 72 hrs by WST-8 assay; format: functional, cell-based; settings: MB49, 72 h
[4] = Antitumor activity against mouse MB49 cells xenografted in C57BL/6 mouse bladder cancer model assessed as death rate at 50 mg/ml dosed via intravesical instillation through catheter for 2 hrs and measured after 28 days relative to control; format: functional
In short: (§2)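 MB49 cells (C57BL/6-derived) were injected by needle into the bladder smooth-muscle layer of anaesthetised C57BL/6 mice after laparotomy. The same day (day 0), a single intravesical instillation was given and held in the bladder for 2 h, with saline as the control. Deaths were recorded over 4 weeks, to day 28.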

[5] = Toxicity in C57BL/6 mouse bladder cancer model xenografted with mouse MB49 cells at 50 mg/ml dosed via intravesical instillation through catheter for 2 hrs and measured for 28 days; format: organism-based; settings: in vivo, other
In short: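 […] model: a small number of MB49 cells (C57BL/6-derived) were injected by needle into the bladder smooth muscle of C57BL/6 mice after laparotomy under anaesthesia. Compound at 50 mg/mL was then given once by intravesical instillation and kept for 2 h. Day 0 was implantation/dosing, and survival was followed for 4 weeks. Saline, BCG (2 mg/mL) and pirarubicin (1 mg/mL) served as comparators.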

[6] = Antiproliferative activity against C3H mouse MBT2 cells assessed as reduction in cell viability; format: functional, cell-based
L5178Y = experiment: Antiproliferative activity against mouse L5178Y cells assessed as reduction in cell viability; format: functional, cell-based
[7] = Antitumor activity against mouse MB49 cells xenografted in C57BL/6 mouse bladder cancer model assessed as death rate at 1 mg/ml dosed via intravesical instillation through catheter for 2 hrs and measured after 28 days relative to control; format: functional; in short: as §2

| IC50 (PC-3) | IC50 (DU-145) | IC50 (786-0) | Compound | IC50 (HEK293) | IC50 (PNT1A) | IC50 (KK-47 cell line) | IC50 (T-24) | Cmax [1] | AUC(0-t) at 6 h [2] | IC50 [3] | mortality [4] | Activity [5] | IC50 [6] | IC50 (L5178Y) | mortality [7] |
| --- | --- | --- | --- | --- | --- | --- | --- | --- | --- | --- | --- | --- | --- | --- | --- |
| 45.7 µM | > 50 µM | 38.7 µM | COc1cc(O)ccc1N1CCN(CC(O)COc2ccc(O)c3ccccc23)CC1 (stereo not drawn) | > 50 µM | 37.2 µM | > 50 µM | 37.4 µM |  |  |  |  |  |  |  |  |
| 17.7 µM | 20.3 µM | 18.5 µM | Oc1ccc(N2CCN(CC(O)COc3ccc(O)c4ccccc34)CC2)c(O)c1 (stereo not drawn) | 40.4 µM | 17.1 µM | 17.9 µM | 15.6 µM |  |  |  |  |  |  |  |  |
| 26.1 µM | > 50 µM | 9.7 µM | Oc1ccccc1N1CCN(CC(O)COc2ccc(O)c3ccccc23)CC1 (stereo not drawn) | > 50 µM | 37.4 µM | 33 µM | 14.8 µM |  |  |  |  |  |  |  |  |
| 30.3 µM | 11.6 µM | 17.5 µM | Oc1ccc(N2CCN(CC(O)COc3cccc4ccccc34)CC2)c(O)c1 (stereo not drawn) | > 50 µM | 29.9 µM | 9.6 µM | 13.4 µM |  |  |  |  |  |  |  |  |
| 21.7 µM | 18 µM | 18.7 µM | Oc1ccccc1N1CCN(CC(O)COc2cccc3ccccc23)CC1 (stereo not drawn) | > 50 µM | 22.2 µM | 18.9 µM | 18 µM |  |  |  |  |  |  |  |  |
| 28 µM | 35.1 µM | 46.9 µM | COc1ccccc1N1CCN(CC(O)COc2ccc(O)c3ccccc23)CC1 (stereo not drawn) | > 50 µM | 34.9 µM | 17.6 µM | 16.1 µM |  |  |  |  |  |  |  |  |
| 31.2 µM | 21.1 µM | 13.3 µM | COc1ccccc1N1CCN(CC(O)COc2cccc3ccccc23)CC1 (stereo not drawn) [NAFTOPIDIL] | 47.3 µM | 27 µM | 19 µM | 18.5 µM | 110 ng/mL | 202 ng·h/mL | 23 µM |  |  |  |  |  |
|  |  |  | COc1cccc2c1C(=O)c1c(O)c3c(c(O)c1C2=O)C[C@@](O)(C(=O)CO)C[C@@H]3O[C@H]1C[C@H](N)[C@H](O[C@@H]2CCCCO2)[C@H](C)O1 [PIRARUBICIN] |  |  |  |  |  |  | 0.022 µM |  |  | 0.022 µM | 0.023 µM | 70 - 80% |

| Compound | IC50 (PC-3) | IC50 (DU-145) | IC50 (786-0) | IC50 (HEK293) | IC50 (PNT1A) | IC50 (KK-47 cell line) | IC50 (T-24) | Cmax [1] | AUC(0-t) at 6 h [2] | IC50 [3] | mortality [4] | Activity [5] | IC50 [6] | IC50 (L5178Y) | mortality [7] |
| --- | --- | --- | --- | --- | --- | --- | --- | --- | --- | --- | --- | --- | --- | --- | --- |
| COc1cc(O)ccc1N1CCN(CC(O)COc2cccc3ccccc23)CC1 (stereo not drawn) | 24.4 µM | 17.2 µM | 11.4 µM | > 50 µM | > 50 µM | 11.8 µM | 10.5 µM | 397 ng/mL | 204 ng·h/mL | 12 µM | 30% | Non-Toxic |  |  |  |
